From ChEMBL document CHEMBL5321292, “Targeting Cytotoxic Agents through EGFR-Mediated Covalent Binding and Release” (J Med Chem, 2023)
One block for each molecule: values may come before it. Calls of active or inactive are those of the source. The calls are words filed in the database; no cut-off is given here.

Tests used:
[1] = Stability of compound assessed as formation of 5-fluorouracil by measuring half life
[2] = biological target: T1, Epidermal growth factor receptor (Homo sapiens, UniProt P00533); experiment: Inhibition of EGFR phosphorylation in human A-431 cells incubated for 4 hr
T1 sequence (P00533 whole entry): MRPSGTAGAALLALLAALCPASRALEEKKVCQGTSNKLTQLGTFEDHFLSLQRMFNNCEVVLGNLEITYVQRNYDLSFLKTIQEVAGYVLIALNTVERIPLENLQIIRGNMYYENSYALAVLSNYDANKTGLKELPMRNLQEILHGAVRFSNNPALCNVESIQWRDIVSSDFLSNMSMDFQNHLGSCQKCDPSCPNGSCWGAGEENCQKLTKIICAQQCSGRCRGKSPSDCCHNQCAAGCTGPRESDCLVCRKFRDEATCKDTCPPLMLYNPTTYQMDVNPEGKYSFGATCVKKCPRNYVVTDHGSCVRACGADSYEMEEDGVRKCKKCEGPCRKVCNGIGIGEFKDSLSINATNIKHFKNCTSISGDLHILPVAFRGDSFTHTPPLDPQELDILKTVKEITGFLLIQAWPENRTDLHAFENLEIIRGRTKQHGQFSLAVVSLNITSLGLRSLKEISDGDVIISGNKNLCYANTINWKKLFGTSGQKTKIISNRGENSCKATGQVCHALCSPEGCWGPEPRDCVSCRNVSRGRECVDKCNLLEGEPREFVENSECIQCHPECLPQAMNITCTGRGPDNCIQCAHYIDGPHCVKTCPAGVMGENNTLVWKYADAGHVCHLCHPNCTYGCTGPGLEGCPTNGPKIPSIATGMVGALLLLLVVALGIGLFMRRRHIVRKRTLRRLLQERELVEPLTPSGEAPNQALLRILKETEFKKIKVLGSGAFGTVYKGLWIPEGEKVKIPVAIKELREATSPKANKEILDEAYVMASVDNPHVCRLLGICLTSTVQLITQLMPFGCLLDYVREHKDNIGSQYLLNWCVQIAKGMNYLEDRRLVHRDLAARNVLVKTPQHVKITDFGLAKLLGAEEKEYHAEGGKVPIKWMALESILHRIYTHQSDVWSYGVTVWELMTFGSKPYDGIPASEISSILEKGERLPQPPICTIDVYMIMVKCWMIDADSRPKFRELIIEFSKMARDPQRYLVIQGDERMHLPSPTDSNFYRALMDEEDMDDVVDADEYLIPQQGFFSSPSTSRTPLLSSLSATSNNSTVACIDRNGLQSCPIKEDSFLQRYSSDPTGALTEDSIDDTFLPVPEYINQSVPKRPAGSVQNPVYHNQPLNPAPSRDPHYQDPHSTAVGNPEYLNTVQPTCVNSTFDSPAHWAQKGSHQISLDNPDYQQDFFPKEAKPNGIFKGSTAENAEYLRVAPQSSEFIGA

[3] = biological target: T1, Epidermal growth factor receptor; experiment: Inhibition of EGFR phosphorylation in human A-431 cells at 10 uM incubated for 4 hr by Western blot analysis; type: cell-based
Outline: (§1)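 A431 cells treated for 4 h and lysed in Phosphosafe buffer with protease inhibitors. Western blot probed with anti-EGFR and anti-pEGFR primary antibodies (1:1000 in 5% BSA) plus a loading control, then HRP-conjugated secondary antibodies. Bands detected by ECL.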

[4] = biological target: T1, Epidermal growth factor receptor; experiment: Inhibition of EGFR in human A-431 cells incubated for 2.5 hrs by HTRF analysis; type: cell-based
Outline: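 A431 cells plated at 20 000/well and allowed to adhere for 24 h. Treated 2.5 h in duplicate (0.1% DMSO), then stimulated with 100 ng/mL EGF for 30 min. Lysed 30 min at room temperature. HTRF measured pEGFR (Tyr1068) and total EGFR at 665/620 nm. Values taken as pEGFR/total EGFR ratio, expressed as % of 0 μM control.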

A-431 [5] = experiment: Antiproliferative activity against human A-431 cells assessed as cell growth inhibition measured after 72 hrs by SRB assay; type: functional, cell-based; conditions: A-431, read-out: pGI50 (converted)
[6] = biological target: T1, Epidermal growth factor receptor; experiment: Inhibition of EGFR phosphorylation in human A-431 cells at 1 uM incubated for 4 hr by Western blot analysis; type: cell-based
Outline: as §1

[7] = biological target: Epidermal growth factor receptor (Mus musculus, UniProt Q01279); experiment: Inhibition of C-terminal his6-tagged mouse EGFR by TR-FRET assay
Epidermal growth factor receptor (Mus musculus, UniProt Q01279), sequence (Q01279 whole entry): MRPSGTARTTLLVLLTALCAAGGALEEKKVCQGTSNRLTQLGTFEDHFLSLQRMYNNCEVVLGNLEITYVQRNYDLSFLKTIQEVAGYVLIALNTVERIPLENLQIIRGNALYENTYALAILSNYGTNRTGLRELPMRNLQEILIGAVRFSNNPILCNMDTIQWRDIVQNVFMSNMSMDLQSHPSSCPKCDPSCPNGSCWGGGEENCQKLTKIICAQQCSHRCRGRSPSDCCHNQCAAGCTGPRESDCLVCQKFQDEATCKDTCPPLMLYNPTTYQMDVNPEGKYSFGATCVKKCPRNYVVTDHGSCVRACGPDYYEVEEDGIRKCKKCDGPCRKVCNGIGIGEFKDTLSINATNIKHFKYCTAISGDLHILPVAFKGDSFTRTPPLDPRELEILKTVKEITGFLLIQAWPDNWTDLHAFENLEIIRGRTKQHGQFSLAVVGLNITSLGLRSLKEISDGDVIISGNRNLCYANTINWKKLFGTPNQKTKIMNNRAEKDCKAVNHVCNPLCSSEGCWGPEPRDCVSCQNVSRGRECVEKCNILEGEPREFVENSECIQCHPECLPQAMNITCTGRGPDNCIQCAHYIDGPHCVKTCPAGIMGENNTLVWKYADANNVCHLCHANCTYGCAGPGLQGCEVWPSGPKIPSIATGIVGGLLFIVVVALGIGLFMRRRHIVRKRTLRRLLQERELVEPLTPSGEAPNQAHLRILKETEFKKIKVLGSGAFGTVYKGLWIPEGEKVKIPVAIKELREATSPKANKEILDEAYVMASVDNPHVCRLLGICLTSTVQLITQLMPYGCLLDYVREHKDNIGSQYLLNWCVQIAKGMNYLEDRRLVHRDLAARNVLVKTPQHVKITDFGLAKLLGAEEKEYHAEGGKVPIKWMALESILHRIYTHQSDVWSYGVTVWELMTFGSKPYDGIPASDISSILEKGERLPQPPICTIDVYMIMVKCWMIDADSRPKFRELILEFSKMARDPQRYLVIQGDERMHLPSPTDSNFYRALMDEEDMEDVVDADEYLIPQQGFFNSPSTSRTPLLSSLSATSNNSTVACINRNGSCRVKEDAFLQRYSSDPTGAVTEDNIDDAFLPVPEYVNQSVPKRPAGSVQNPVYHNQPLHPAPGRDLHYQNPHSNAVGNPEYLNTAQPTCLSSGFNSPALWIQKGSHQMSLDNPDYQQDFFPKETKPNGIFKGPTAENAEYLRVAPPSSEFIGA

A-431 [8] = experiment: Antiproliferative activity against human A-431 cells assessed as cell growth inhibition measured after 72 hrs in presence of 5-fluorouracil by SRB assay; type: functional, cell-based; conditions: A-431, 72 h
Outline: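 A431 cells (ECACC) seeded day 0 at exponential-growth density in DMEM + 10% FBS. Compound diluted in medium and added day 1, final DMSO 0.1%. Incubated 72 h at 37 °C, 5% CO2. Fixed with 50% TCA at 4 °C for 1 h, stained with 0.4% SRB for 30 min, washed with 1% AcOH, solubilised in 10 mM Tris pH 10.5. Absorbance read at 570 nm.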

t1/2 [1]: 2.9 h
Compound: O=C(/C=C/n1cc(F)c(=O)[nH]c1=O)Oc1ccc(Cl)cc1

IC50 [2]: 15.8 nM
inhibition [3]: Active
IC50 [4]: 15.8 nM
GI50 (A-431 [5]): 5.01 µM
inhibition [6]: inactive
IC50 [7]: 158 nM
Compound: COc1cc2ncnc(Nc3ccc(F)c(Cl)c3)c2cc1OC(=O)/C=C/n1cc(F)c(=O)[nH]c1=O

t1/2 [1]: 36 h
Compound: COc1ccc(OC(=O)/C=C/n2cc(F)c(=O)[nH]c2=O)cc1

IC50 [2]: 2510 nM
IC50 [4]: 2510 nM
IC50 [7]: 50.1 nM
Compound: COc1cc2ncnc(Nc3ccc(F)c(Cl)c3)c2cc1NC(=O)/C=C/n1cc(F)c(=O)[nH]c1=O

t1/2 [1]: 10 h
Compound: COCCOCCOc1ccc(NC(=O)/C=C/n2cc(F)c(=O)[nH]c2=O)cc1

t1/2 [1]: ~ 36 hr
Compound: O=C(/C=C/n1cc(F)c(=O)[nH]c1=O)Cc1ccccc1

IC50 (A-431 [8]): 631 nM
inhibition [6]: Active
Compound: COc1cc2ncnc(Nc3ccc(F)c(Cl)c3)c2cc1OC(=O)/C=C/CN1CCCCC1

t1/2 [1]: 0.1 h
Compound: O=C(/C=C/n1cc(F)c(=O)[nH]c1=O)Oc1ccc([N+](=O)[O-])cc1

t1/2 [1]: 3 h
Compound: O=C(/C=C/n1cc(F)c(=O)[nH]c1=O)Oc1ccc(F)cc1

t1/2 [1]: 2.5 h
Compound: N#Cc1ccc(OC(=O)/C=C/n2cc(F)c(=O)[nH]c2=O)cc1
